Assay results published in ChEMBL document CHEMBL3877264, “Quinolidene-rhodanine conjugates: Facile synthesis and biological evaluation” (Eur J Med Chem, 2017).
In brackets after ≈: the same amount, converted by molar mass.

Tests used:
Type in all cases: functional
Staphylococcus aureus [1] = assay: Growth inhibition of Staphylococcus aureus NCIM 2010 at 3 ug/ml measured after 12 hrs relative to control; conditions: NCIM 2010, 12 h, read-out: GI
Outline: (§1)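 Bacteria grown in LB at 37 °C and 180 rpm to OD 1. Compounds added to wells, then 0.1% inoculum of 1 OD culture (620 nm). Growth read as OD at 620 nm after 8 h for gram-negative and after 12 h for gram-positive strains.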

Escherichia coli [2] = assay: Growth inhibition of Escherichia coli NCIM 2688 at 30 ug/ml measured after 8 hrs relative to control; conditions: NCIM 2688, 8 h, read-out: GI; outline: as §1
[3] = system: Mycobacterium tuberculosis; assay: Growth inhibition of Mycobacterium bovis BCG ATCC 35743 at dormant stage at 10 ug/ml measured after 12 days by nitrate reductase dye based two fold dilution method relative to control; conditions: BCG str. ATCC 35743, 288 h, read-out: GI
Outline: (§2)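 M. bovis BCG was grown in Dubos medium and assayed in Mycobacterium pheli minimal medium (pH 6.6), with compounds from DMSO stocks. Incubation lasted 8 days for active and 12 days for dormant cultures. Viability was read by nitrate reductase at 540 nm against cell-free blanks, with vehicle set as 100% growth. Primary screen was at 30, 10 and 3 µg/ml, in triplicate, mean ± SD. MIC was taken from dose-response curves.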

Bacillus subtilis [4] = assay: Growth inhibition of Bacillus subtilis NCIM 2079 at 10 ug/ml measured after 12 hrs relative to control; conditions: NCIM 2079, 12 h, read-out: GI; outline: as §1
Bacillus subtilis [5] = assay: Growth inhibition of Bacillus subtilis NCIM 2079 at 30 ug/ml measured after 12 hrs relative to control; conditions: NCIM 2079, 12 h, read-out: GI; outline: as §1
Candida albicans = assay: Antifungal activity against Candida albicans NCIM 3471 by standard agar method
Outline: (§3)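 MICs determined by standard agar method; DMSO as solvent control.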

Bacillus subtilis [6] = assay: Antibacterial activity against Bacillus subtilis NCIM 2079 measured after 12 hrs; conditions: NCIM 2079, 12 h; outline: as §1
Pseudomonas fluorescens [7] = assay: Antibacterial activity against Pseudomonas fluorescens NCIM 2036 measured after 8 hrs; conditions: NCIM 2036, 8 h; outline: as §1
[8] = system: Mycobacterium tuberculosis; assay: Growth inhibition of Mycobacterium bovis BCG ATCC 35743 at dormant stage at 3 ug/ml measured after 12 days by nitrate reductase dye based two fold dilution method relative to control; conditions: BCG str. ATCC 35743, 288 h, read-out: GI; outline: as §2
Pseudomonas fluorescens [9] = assay: Growth inhibition of Pseudomonas fluorescens NCIM 2036 at 30 ug/ml measured after 8 hrs relative to control; conditions: NCIM 2036, 8 h, read-out: GI; outline: as §1
Escherichia coli [10] = assay: Growth inhibition of Escherichia coli NCIM 2688 at 3 ug/ml measured after 8 hrs relative to control; conditions: NCIM 2688, 8 h, read-out: GI; outline: as §1
Aspergillus niger = assay: Antifungal activity against Aspergillus niger NCIM 1196 by standard agar method; outline: as §3
Pseudomonas fluorescens [11] = assay: Growth inhibition of Pseudomonas fluorescens NCIM 2036 at 10 ug/ml measured after 8 hrs relative to control; conditions: NCIM 2036, 8 h, read-out: GI; outline: as §1
[12] = system: Mycobacterium tuberculosis; assay: Growth inhibition of Mycobacterium bovis BCG ATCC 35743 at dormant stage at 30 ug/ml measured after 12 days by nitrate reductase dye based two fold dilution method relative to control; conditions: BCG str. ATCC 35743, 288 h, read-out: GI; outline: as §2
Staphylococcus aureus [13] = assay: Antibacterial activity against of Staphylococcus aureus NCIM 2010 measured after 12 hrs; conditions: NCIM 2010, 12 h; outline: as §1
[14] = system: Mycobacterium tuberculosis; assay: Growth inhibition of Mycobacterium tuberculosis H37Ra ATCC 25177 at active stage measured after 8 days by XTT dye based two fold dilution method; conditions: H37Ra ATCC 25177, 192 h
Outline: (§4)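 MTB H37Ra was grown in Dubos medium, then exposed in Mycobacterium pheli minimal medium (pH 6.6) to compounds dissolved in DMSO. The assay ended on day 8 (active) or day 12 (dormant). Viable cells were measured by XTT reduction menadione assay at 470 nm, blank-corrected, relative to vehicle control. Triplicates were expressed as mean ± SD. MIC came from dose-response curves.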

[15] = Antifungal activity against Fusarium oxysporum NCIM 1332 by standard agar method; outline: as §3
[16] = Antifungal activity against Cryptococcus neoformans NCIM 576 by standard agar method; outline: as §3
Escherichia coli [17] = assay: Antibacterial activity against Escherichia coli NCIM 2688 measured after 8 hrs; conditions: NCIM 2688, 8 h; outline: as §1
Pseudomonas fluorescens [18] = assay: Growth inhibition of Pseudomonas fluorescens NCIM 2036 at 3 ug/ml measured after 8 hrs relative to control; conditions: NCIM 2036, 8 h, read-out: GI; outline: as §1
[19] = system: Mycobacterium tuberculosis; assay: Growth inhibition of Mycobacterium bovis BCG ATCC 35743 at active stage measured after 8 days by nitrate reductase dye based two fold dilution method; conditions: BCG str. ATCC 35743, 192 h; outline: as §2
Staphylococcus aureus [20] = assay: Growth inhibition of Staphylococcus aureus NCIM 2010 at 30 ug/ml measured after 12 hrs relative to control; conditions: NCIM 2010, 12 h, read-out: GI; outline: as §1
Bacillus subtilis [21] = assay: Growth inhibition of Bacillus subtilis NCIM 2079 at 3 ug/ml measured after 12 hrs relative to control; conditions: NCIM 2079, 12 h, read-out: GI; outline: as §1
Escherichia coli [22] = assay: Growth inhibition of Escherichia coli NCIM 2688 at 10 ug/ml measured after 8 hrs relative to control; conditions: NCIM 2688, 8 h, read-out: GI; outline: as §1
[23] = system: Mycobacterium tuberculosis; assay: Growth inhibition of Mycobacterium tuberculosis H37Ra ATCC 25177 at dormant stage measured after 12 days by XTT dye based two fold dilution method; conditions: H37Ra ATCC 25177, 288 h; outline: as §4
Aspergillus flavus = assay: Antifungal activity against Aspergillus flavus NCIM 539 by standard agar method; outline: as §3
[24] = system: Mycobacterium tuberculosis; assay: Growth inhibition of Mycobacterium bovis BCG ATCC 35743 at dormant stage measured after 12 days by nitrate reductase dye based two fold dilution method; conditions: BCG str. ATCC 35743, 288 h; outline: as §2
Staphylococcus aureus [25] = assay: Growth inhibition of Staphylococcus aureus NCIM 2010 at 10 ug/ml measured after 12 hrs relative to control; conditions: NCIM 2010, 12 h, read-out: GI; outline: as §1

Row | Structure (SMILES) | inhibition of growth at 3 µg/mL (Staphylococcus aureus [1]) | inhibition of growth at 30 µg/mL (Escherichia coli [2]) | inhibition of growth at 10 µg/mL [3] | inhibition of growth at 10 µg/mL (Bacillus subtilis [4]) | inhibition of growth at 30 µg/mL (Bacillus subtilis [5]) | MIC (Candida albicans) | MIC (Bacillus subtilis [6]) | MIC (Pseudomonas fluorescens [7]) | inhibition of growth at 3 µg/mL [8] | inhibition of growth at 30 µg/mL (Pseudomonas fluorescens [9]) | inhibition of growth at 3 µg/mL (Escherichia coli [10]) | MIC (Aspergillus niger) | inhibition of growth at 10 µg/mL (Pseudomonas fluorescens [11]) | inhibition of growth at 30 µg/mL [12] | MIC (Staphylococcus aureus [13]) | IC50 [14] | IC90 [14] | MIC [15] | MIC [16] | MIC (Escherichia coli [17]) | also measured
1 | O=C(O)CCN1C(=O)/C(=C/c2cc3cc(F)ccc3nc2Cl)SC1=S | 5.15% | 22.4% | 23.5% | -4.74% | -9.07% | 50 µg/mL (≈ 126 µM) | > 30 µg/mL | > 30 µg/mL | 18.2% | 7.54% | 15.7% | 25 µg/mL (≈ 63 µM) | -7.25% | 59.8% | > 30 µg/mL | > 30 µg/mL | > 30 µg/mL | 50 µg/mL (≈ 126 µM) | 25 µg/mL (≈ 63 µM) | > 30 µg/mL | inhibition of growth at 3 µg/mL (Pseudomonas fluorescens [18]): 9.73%; IC50 [19]: > 30 µg/mL; IC90 [19]: > 30 µg/mL; inhibition of growth at 30 µg/mL (Staphylococcus aureus [20]): -23.8%; inhibition of growth at 3 µg/mL (Bacillus subtilis [21]): -5.16%; inhibition of growth at 10 µg/mL (Escherichia coli [22]): 21.4%; IC50 [23]: > 30 µg/mL; IC90 [23]: > 30 µg/mL; MIC (Aspergillus flavus): 25 µg/mL (≈ 63 µM); IC50 [24]: > 30 µg/mL; IC90 [24]: > 30 µg/mL; inhibition of growth at 10 µg/mL (Staphylococcus aureus [25]): -12.1%
2 | O=C1NC(=S)S/C1=C\c1cc2ccccc2nc1Cl | -15.7% | -28.5% | -22.1% | 0.915% | 0.707% | 150 µg/mL (≈ 489 µM) | > 30 µg/mL | > 30 µg/mL | -80.1% | 5.4% | -40.6% | 100 µg/mL (≈ 326 µM) | -9.65% | -43.1% | > 30 µg/mL | > 30 µg/mL | > 30 µg/mL | 100 µg/mL (≈ 326 µM) | 50 µg/mL (≈ 163 µM) | > 30 µg/mL | inhibition of growth at 3 µg/mL (Pseudomonas fluorescens [18]): -17.5%; IC50 [19]: > 30 µg/mL; IC90 [19]: > 30 µg/mL; inhibition of growth at 30 µg/mL (Staphylococcus aureus [20]): -28.2%; inhibition of growth at 3 µg/mL (Bacillus subtilis [21]): 7.53%; inhibition of growth at 10 µg/mL (Escherichia coli [22]): -14.7%; IC50 [23]: > 30 µg/mL; IC90 [23]: > 30 µg/mL; MIC (Aspergillus flavus): 150 µg/mL (≈ 489 µM); IC50 [24]: > 30 µg/mL; IC90 [24]: > 30 µg/mL; inhibition of growth at 10 µg/mL (Staphylococcus aureus [25]): -21.3%
